OXTR ag: activates the human oxytocin receptor | 320,000 tested, 0.32% active | AID 2435 | P30559 | CHO-OTR cells, Fluo-8 calcium fluorescence; normalized: DMSO 0%, oxytocin 100% | activation, % at 3 µM;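 active means activation above the mean of all tested compounds plus 3 SD, cutoff set per screening run, cut at about 20% in these data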;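 further: peak over basal fluorescence ratio from a 100 s FLIPR kinetic read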
OXTR potentiate: potentiates the human oxytocin receptor response. P30559. CHO-OTR cells, Fluo-8 calcium fluorescence, potentiator mode; 0% = oxytocin EC15, 100% = EC100. activation, % at 3 µM. 320,000 tested, 0.061% active. AID 2445;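 active means activation above that plate's cutoff, the mean activation of tested compounds plus 3 SD, cut at about 6.6% in these data, passing the limit was not always enough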
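Measured by – Fluo-8 calcium dye fluorescence · Test system – human OTR in CHO cells · Dosing – one concentration, 3.0 µM compound · Controls – EC15 oxytocin alone as 0%, 75 nM oxytocin as 100% · Evaluation – normalized max/min fluorescence ratio, % activation · Timing – 6 min pre-incubation, 100 s read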
V1aR counter: activates human V1a receptor in oxytocin agonist counter-screen | activation, % at 3 µM | 320,000 tested, 0.25% active | CHO-V1R cells, Fluo-8 calcium fluorescence, agonist mode; 0% DMSO, 100% 3 nM vasopressin | P37288;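 active means activation above the mean activation of all tested compounds plus 3 SD, per screening run, cut at about 20% in these data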;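 further: signal is peak over basal fluorescence ratio across a 100 second FLIPR read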
TRPML3 agonist: human mucolipin-3 channel agonism | Q8TDD5 | HEK293 TRPML3-YFP, Fluo-8 calcium fluorescence; 100% = the carbachol control signal | activation, % at 3 µM | 220,000 tested, 0.29% active | AID 1448;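 active means activation above its plate's cutoff, the mean activation of the plate's test wells plus 3 SD, cut at about 12% in these data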
Target sequence (Q8TDD5 whole entry, looked up): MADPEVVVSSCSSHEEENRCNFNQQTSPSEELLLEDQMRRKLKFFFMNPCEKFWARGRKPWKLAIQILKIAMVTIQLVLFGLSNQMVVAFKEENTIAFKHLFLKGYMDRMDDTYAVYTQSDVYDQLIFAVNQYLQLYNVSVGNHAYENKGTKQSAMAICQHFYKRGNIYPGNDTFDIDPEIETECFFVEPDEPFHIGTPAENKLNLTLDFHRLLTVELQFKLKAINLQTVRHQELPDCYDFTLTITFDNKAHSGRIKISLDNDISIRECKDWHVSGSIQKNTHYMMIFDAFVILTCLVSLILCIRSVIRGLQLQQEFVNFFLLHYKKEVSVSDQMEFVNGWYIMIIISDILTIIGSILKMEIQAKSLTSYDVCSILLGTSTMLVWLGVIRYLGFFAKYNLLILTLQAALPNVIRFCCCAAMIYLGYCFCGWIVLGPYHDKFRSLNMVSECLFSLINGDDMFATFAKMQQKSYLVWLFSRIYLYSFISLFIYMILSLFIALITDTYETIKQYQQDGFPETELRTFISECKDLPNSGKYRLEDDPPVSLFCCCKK
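Test system: TRPML3-YFP stable HEK293 cells. Doses: single point at 3 µM. Incubation: dye loading 1 h 37 °C then 30 min ambient, 125 s read. Signal: Fluo-8 calcium dye fluorescence, ex 470-495, em 515-575 nm. Measure: percent activation from peak-to-basal fluorescence ratio, scaled between DMSO and carbachol.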
TRPN1 ag: activates the zebrafish TRPN1 channel; activation, % at 3 µM; HEK293 zebrafish TRPN1-YFP, Fluo-8 calcium fluorescence; 100% = response to 87 µM carbachol; 220,000 tested, 0.18% active;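 active means activation above its plate's cutoff, the mean activation of test wells on that plate plus 3 SD, cut at about 19% in these data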
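Assay system: Zebrafish TRPN1-YFP in HEK293 cells | Incubation: Dye loading 1 h at 37 °C, then 30 min room temperature | Measured by: Kinetic Fluo-8 fluorescence, ex 470-495, em 515-575 nm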
TRPN1 ag 2: activates zebrafish TRPN1, counter-screen for TRPML3 agonists; shares compounds with TRPML3 agonist; 310 tested, 10% active; HEK293 zebrafish TRPN1-YFP, Fluo-8 calcium fluorescence; scaled: carbachol wells 100%, DMSO wells 0%; activation, % at 3 µM;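 active means mean activation over replicates above a set limit taken from the earlier TRPN1 channel primary screen, cut at about 19% in these data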
TRPML3 confirm: human TRPML3 agonism, confirmation; shares compounds with TRPML3 agonist; HEK293 TRPML3-YFP, Fluo-8 calcium fluorescence; 100% set by carbachol, 0% by DMSO; activation, % at 3 µM; 310 tested, 80% active; AID 1526;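 active means activation above a set limit derived from the earlier primary screen, cut at about 12% in these data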
Large screens that a line does not name were inactive (follow-up assays come after a bar, where shown). A selection: hits, their analogues and other compounds. The true share with any hit is near 0.55%.

COc1ccc2c(c1)C(C)=CC(C)(C)N2C(=O)CSc1nnc(-c2ccc(C)cc2)o1	TRPML3 agonist 37 | TRPN1 ag 2 inactive | TRPML3 confirm 48
C=CCn1c(SCC(=O)O)nc2sc(CC)cc2c1=O	none
Fc1ccc(Nc2nnc(C(F)(F)F)s2)cc1Cl	TRPML3 agonist 17 | TRPN1 ag 2 inactive | TRPML3 confirm inactive
CSc1nc2ccccc2nc1N(C)S(=O)(=O)c1ccc(C)cc1	TRPML3 agonist 21 | TRPN1 ag 2 inactive | TRPML3 confirm 26
Cc1ccc(-n2nc3c(Cl)nnc(C)c3c2C)cc1	TRPML3 agonist 13 | TRPN1 ag 2 inactive | TRPML3 confirm inactive
CN1C(=CC=C2C=C(I)C(=O)C(I)=C2)C(C)(C)c2ccccc21	none (no result: OXTR ag, OXTR potentiate, V1aR counter)
CCc1nnc(NC(=O)COc2ccc(N(C)S(=O)(=O)c3ccc(C)cc3)cc2)s1	TRPML3 agonist 23 (no result: OXTR ag, OXTR potentiate, V1aR counter) | TRPN1 ag 2 inactive | TRPML3 confirm 63
COc1ccc(S(=O)(=O)Nc2ccc(C)cc2)cc1N(C)S(=O)(=O)c1ccc(Cl)cc1	TRPML3 agonist 61 | TRPN1 ag 2 inactive | TRPML3 confirm 32
COc1ccccc1-c1ccc(/C=C2\C=CC(=O)O2)o1	OXTR ag 50, V1aR counter 44, TRPML3 agonist 14 | TRPN1 ag 2 21 | TRPML3 confirm 13
O=C(NC(=S)NNC(=O)c1cccs1)c1ccc(Br)o1	TRPML3 agonist 12 | TRPN1 ag 2 inactive | TRPML3 confirm 22
CC1=C(C(=O)Nc2ccccn2)C(c2ccc3c(c2)OCO3)C2=C(CC(C)(C)CC2=O)N1 (centres undefined)	none
O=C(NC1CCCC1)c1sc(=S)n2c1[nH]c(=O)c1ccccc12	none
Cc1cc2c(cc1S(=O)(=O)CCC(=O)NC1CCCCC1C)OCC(=O)N2 (centres undefined)	none (no result: TRPML3 agonist, TRPN1 ag)
O=C(NCC(=O)N1CCN(S(=O)(=O)c2ccccc2F)CC1)c1ccc2c(c1)OCO2	none (no result: TRPML3 agonist, TRPN1 ag)
O=C(O)c1csc(N/N=C/c2ccc(Br)cc2)n1	TRPML3 agonist 32 (no result: OXTR ag, OXTR potentiate, V1aR counter) | TRPN1 ag 2 inactive | TRPML3 confirm 42
O=S(=O)(NC1CCCCCC1)c1cccc2cccnc12	TRPML3 agonist 33 | TRPN1 ag 2 inactive | TRPML3 confirm 56
Cc1ccccc1N(C)S(=O)(=O)c1nnc(NC(=O)c2ccccc2F)s1	none (no result: TRPML3 agonist, TRPN1 ag)
COc1ccc(Nc2nc(N)nc(CSc3nncn3C)n2)cc1	none
CS(=O)(=O)c1ccc(Cl)c(NC(=O)CSc2nc3ccccc3c(=O)n2CCCN2CCOCC2)c1	none
Cc1nc2nc[nH]n2c(=O)c1NC(=O)CCc1ccccc1	none
COC(=O)CN(c1cc(Cl)ccc1OC)S(=O)(=O)c1ccc(C)cc1	TRPML3 agonist 70 | TRPN1 ag 2 inactive | TRPML3 confirm 61
CC(=Nc1ccccc1O)c1sc2ccccc2c1O	OXTR ag 27, V1aR counter 31, TRPML3 agonist 12 | TRPN1 ag 2 21 | TRPML3 confirm inactive
COc1ccc(C(=O)N(NC(=O)Oc2ccccc2)C(C)(C)C)cc1	TRPML3 agonist 13 | TRPN1 ag 2 inactive | TRPML3 confirm inactive
CCOc1ccc(-c2c(C(=O)N/N=C(\C)c3ccccc3OC)nnn2-c2nonc2N)cc1	none (no result: TRPML3 agonist, TRPN1 ag)
CCN(CC)S(=O)(=O)c1ccc(Cl)c(C(=O)Nc2cc(C)nn2-c2ccccc2)c1	none
Cc1ccc(C2(C)NC(=O)N(CC(=O)Nc3cccnc3Cl)C2=O)cc1 (centres undefined)	none
COc1ccc(-c2nnn(CC(=O)N(CC(=O)NC3CCCC3)c3ccccc3)n2)cc1OC	none
Oc1c(Cl)cc(Cl)cc1Sc1cc(Cl)cc(Cl)c1O	TRPML3 agonist 13 | TRPN1 ag 2 29 | TRPML3 confirm 13
CCOc1ccccc1N(CC(=O)NC1CCCCC1)C(=O)c1nsc(Cl)c1Cl	TRPML3 agonist 43 | TRPN1 ag 2 inactive | TRPML3 confirm 36
N#CCC(=O)Nc1ccc(C(=O)OC(C(=O)Nc2cc(C(F)(F)F)ccc2Cl)c2ccccc2)cc1 (centres undefined)	none (no result: TRPML3 agonist, TRPN1 ag)
COc1ccc(S(=O)(=O)NN(C)C)cc1N(C)S(=O)(=O)c1ccc(Cl)cc1	none
COc1ccc(S(=O)(=O)N(CC(=O)N2CCOCC2)c2cc(Cl)ccc2OC)cc1OC	TRPML3 agonist 45 | TRPN1 ag 2 inactive | TRPML3 confirm 42
O=C(O)c1ccc(CSc2ncn[nH]2)cc1	none
Cc1c(NC(=S)NC(=O)c2sc3ccccc3c2Cl)cccc1C(=O)O	none
CCOC(=O)Cc1cnc(NC(=O)Cn2nnc(-c3ccc(OCC)cc3)n2)s1	none
CCCc1nnc(NC(=O)CN2C(=O)c3ccccc3C2=O)s1	none
CC(C)=C1C2CCC1C(C(=O)NCc1ccccc1)C2C(=O)O (centres undefined)	TRPML3 agonist 18 | TRPN1 ag 2 inactive | TRPML3 confirm inactive
O=C(C1CCN(S(=O)(=O)c2c(Cl)cccc2Cl)CC1)N1CCCC1	none (no result: TRPML3 agonist, TRPN1 ag)
Cc1cc(C)c(S(=O)(=O)c2c(C)cccc2C)c(OCC(C)C)n1	TRPML3 agonist 12 | TRPN1 ag 2 inactive | TRPML3 confirm 43
CC(=O)N1CCOc2ccc(S(=O)(=O)N3CCC(C(=O)Nc4ccc(F)cc4)CC3)cc21	none (no result: TRPML3 agonist, TRPN1 ag)
Cc1noc(C)c1COC(=O)c1cccc(S(=O)(=O)N2CCCCCC2)c1	TRPML3 agonist 13 | TRPN1 ag 2 inactive | TRPML3 confirm 18
O=C(OC(C(=O)NC1CCCCC1)c1ccc(C(F)(F)F)cc1)c1ccco1 (centres undefined)	none (no result: TRPML3 agonist, TRPN1 ag)
N=C1SCC(=O)N1c1ncc(Cc2ccccc2Cl)s1	TRPML3 agonist 137 (no result: OXTR ag, OXTR potentiate, V1aR counter) | TRPN1 ag 2 inactive | TRPML3 confirm 170
C#CCOc1nc(C)cc(C)c1S(=O)(=O)c1ccccc1C	TRPML3 agonist 41 | TRPN1 ag 2 inactive | TRPML3 confirm 61
Cc1nc(NC(=O)c2csc3ccccc23)sc1C	TRPML3 agonist 18 | TRPN1 ag 2 inactive | TRPML3 confirm 28
Cc1ccc(S(=O)(=O)N(C)CC(=O)O/N=C(\N)c2cccc([N+](=O)[O-])c2)cc1	TRPML3 agonist 62 | TRPN1 ag 2 inactive | TRPML3 confirm 48
CCC(C(=O)Nc1cc(C)nn1-c1nc(C)cc(C)n1)c1ccccc1 (centres undefined)	TRPML3 agonist 23 | TRPN1 ag 2 inactive | TRPML3 confirm 23
CCOC(=O)c1c(CSc2ccc(C)cc2)oc2ccc(O)cc12	TRPML3 agonist 30 | TRPN1 ag 2 inactive | TRPML3 confirm 46
CCN(CC)CCn1c(=N)n(CC(O)COc2ccccc2)c2ccccc21 (centres undefined)	none
O=C(NCCOc1ccc(Cl)cc1)C1CC(=O)N(c2ccc3c(c2)OCCO3)C1 (centres undefined)	none (no result: TRPML3 agonist, TRPN1 ag)
O=C1/C(=C/c2cccs2)CCC/C1=C\c1cccs1	none (no result: TRPML3 agonist, TRPN1 ag)

Assay outcomes: PubChem, The Scripps Research Institute Molecular Screening Center
